Measurements from PMC8504818 (Clinical and Translational Science, 2021).
Entries after “also recorded” stand apart in the source; their conditions may differ. Where two headings read alike, the source gives them in different places. Marks after values point to notes of the source that are not given here. Values belong to the compound of their own block, whether it stands above or below them.

Assays:
Study 1 [1] = format: in vivo, human; details: for Intracellular islatravir‐TP AUC0–168 h / Intracellular islatravir‐TP AUC0–∞ / Intracellular islatravir‐TP C168 h / Intracellular islatravir‐TP Cmax: PBMC, LS geometric mean (95% CI)
Method in brief: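 PBMCs from healthy adults were collected up to ~336 h after single oral doses, fasted or after a high-fat meal (30 mg). Cells were lysed in methanol-containing solvent, protein-precipitated, and triphosphate was measured by ion-exchange LC-MS/MS (LLOQ 0.50 ng/ml; range 0.50–200.00 ng/ml). Concentrations were carryover-corrected when predose exceeded 5% of Cmax. Results are LS geometric means (95% CI) from a log-scale mixed model; fed/fasted ratios have 90% CI.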

[2] = format: in vivo, human; details: for Tmax: human, PBMCs, oral
Method in brief: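 Healthy adults took weekly oral capsules (10, 30, 100 mg) for 3 weeks. PBMCs were collected up to ~336 h after the last dose and triphosphate was quantified by ion-exchange LC-MS/MS (LLOQ 0.50 ng/ml). Tmax is observed. […] LS means are given with 95% CI.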

[3] = cited from earlier work
Study 1 [4] = format: in vivo, human
Method in brief: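 Fasted single oral-suspension doses, with 30 mg also given after a high-fat breakfast (55.6 g fat, 55 g carbohydrate, 31.1 g protein), 6 active and 2 placebo per panel. Plasma was sampled predose to ~96 h and analysed by protein precipitation and reversed-phase LC-MS/MS (LLOQ 1.00 ng/ml; range 1.00–1000.00 ng/ml). Log-transformed values went into a mixed model (treatment fixed, subject random), giving a fed/fasted geometric mean ratio with 90% CI.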

Study 2 = format: in vivo, human; details: for Accumulation ratio: week 3 / week 1, plasma islatravir AUC0–168 h / Accumulation ratio: week 3 / week 1, plasma islatravir Cmax: LS mean difference (90% CI); for AUC(0-t): Plasma islatravir AUC0–168 h; for AUC(0-t) / Cmax: LS mean (95% CI); for Cmax: Plasma islatravir Cmax
Method in brief: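 Capsules of 10, 30 or 100 mg were given once weekly for 3 weeks, fasted (6 active, 2 placebo per panel). Plasma was sampled predose to ~168 h after dosing and measured by reversed-phase LC-MS/MS after protein precipitation (LLOQ 1.00 ng/ml). […] Week 3/week 1 ratios are back-transformed with 90% CI.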

Study 1 [5] = format: in vivo, human; remark: listed apart in the source
Method in brief: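 Double-blind, randomized, alternating-panel single-dose design: 3 panels of 8 (6 active, 2 placebo) received an oral suspension or the vehicle as placebo. Assessments were vital signs, 12-lead ECGs, and hematology and blood chemistry at prespecified times. Adverse events were recorded from consent through 21 days after treatment ended. Placebo recipients were pooled. Participants were adults 18–60 y, BMI ≤32 kg/m2, men or women of nonchildbearing potential.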

[6] = Study 2 safety and tolerability; format: in vivo, human
Method in brief: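 Double-blind, randomized, serial-panel multiple-dose design: 3 panels of 8 (6 active, 2 placebo) took capsules once weekly for 3 weeks, at least 10 days between panels. Assessments were vital signs, 12-lead ECGs, and hematology and blood chemistry at prespecified times. Adverse events were monitored from consent through 21 days after the last dose. Placebo data were pooled. Participants were adults 18–60 y, BMI ≤32 kg/m2, without HIV.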

SIV [7] = details: once‐weekly oral islatravir; cited from earlier work
SIV [8] = details: weekly oral islatravir; cited from earlier work
HIV‐1 = details: cited from earlier work
[9] = Study 2, 10 mg once weekly, Week 1, LS mean (95% CI)
[10] = Study 2, 10 mg once weekly, Week 3, LS mean (95% CI)
[11] = Study 2, 30 mg once weekly, Week 1, LS mean (95% CI)
[12] = Study 2, 30 mg once weekly, Week 3, LS mean (95% CI)
[13] = Study 2, 100 mg once weekly, Week 1, LS mean (95% CI)
[14] = Study 2, 100 mg once weekly, Week 3, LS mean (95% CI)
[15] = human, plasma, oral, 100 mg, Study 2, 100 mg once weekly, Week 1
[16] = human, plasma, oral, 100 mg, Study 2, 100 mg once weekly, Week 3
[17] = up to 100 mg once weekly for 3 weeks

posterior probability that the true mean intracellular islatravir‐TP C168 h is greater than 0.53 pmol/10^6 cells (Study 1 [1]; doses of 15 mg and above): greater than 99%
Intracellular islatravir‐TP AUC0–168 h (Study 1 [1]; single oral 5 mg fasted): 91.6 (73.5–114) h*pmol/10^6cells
Intracellular islatravir‐TP AUC0–∞ (Study 1 [1]; single oral 5 mg fasted): 162 (120–217) h*pmol/10^6cells
Intracellular islatravir‐TP C168 h (Study 1 [1]; single oral 5 mg fasted): 0.29 (0.19–0.45) pmol/10^6 cells
Intracellular islatravir‐TP Cmax (Study 1 [1]; single oral 5 mg fasted): 1.06 (0.83–1.37) pmol/10^6cells
Intracellular islatravir‐TP AUC0–168 h (Study 1 [1]; single oral 15 mg fasted): 341 (274–425) h*pmol/10^6cells
Intracellular islatravir‐TP AUC0–∞ (Study 1 [1]; single oral 15 mg fasted): 670 (499–900) h*pmol/10^6cells
Intracellular islatravir‐TP C168 h (Study 1 [1]; single oral 15 mg fasted): 1.24 (0.80–1.92) pmol/10^6 cells
Intracellular islatravir‐TP Cmax (Study 1 [1]; single oral 15 mg fasted): 3.65 (2.85–4.69) pmol/10^6cells
Intracellular islatravir‐TP AUC0–168 h (Study 1 [1]; single oral 30 mg fasted): 871 (700–1080) h*pmol/10^6cells
Intracellular islatravir‐TP AUC0–∞ (Study 1 [1]; single oral 30 mg fasted): 1420 (1060–1900) h*pmol/10^6cells
Intracellular islatravir‐TP C168 h (Study 1 [1]; single oral 30 mg fasted): 2.76 (1.78–4.29) pmol/10^6 cells
Intracellular islatravir‐TP Cmax (Study 1 [1]; single oral 30 mg fasted): 8.21 (6.39–10.50) pmol/10^6cells
Intracellular islatravir‐TP Cmax (Study 1 [1]; single oral 30 mg fed): 7.85 (6.11–10.1) pmol/10^6cells
Intracellular islatravir‐TP AUC0–∞ (Study 1 [1]; single oral 30 mg fed, N = 4): 1370 (975–1920) ^g h*pmol/10^6cells
Intracellular islatravir‐TP AUC0–168 h (Study 1 [1]; single oral 30 mg fed, N = 5): 660 (520–838) ^f h*pmol/10^6cells
Intracellular islatravir‐TP C168 h (Study 1 [1]; single oral 30 mg fed, N = 5): 2.71 (1.67–4.40) ^f pmol/10^6 cells
Intracellular islatravir‐TP AUC0–168 h (Study 1 [1]; single oral 100 mg fasted): 1260 (1010–1560) h*pmol/10^6cells
Intracellular islatravir‐TP AUC0–∞ (Study 1 [1]; single oral 100 mg fasted): 2480 (1850–3330) h*pmol/10^6cells
Intracellular islatravir‐TP C168 h (Study 1 [1]; single oral 100 mg fasted): 4.79 (3.09–7.43) pmol/10^6 cells
Intracellular islatravir‐TP Cmax (Study 1 [1]; single oral 100 mg fasted): 13.8 (10.7–17.7) pmol/10^6cells
Intracellular islatravir‐TP AUC0–168 h (Study 1 [1]; single oral 200 mg fasted): 3100 (2490–3860) h*pmol/10^6cells
Intracellular islatravir‐TP AUC0–∞ (Study 1 [1]; single oral 200 mg fasted): 5180 (3850–6960) h*pmol/10^6cells
Intracellular islatravir‐TP C168 h (Study 1 [1]; single oral 200 mg fasted): 7.73 (4.98–12.0) pmol/10^6 cells
Intracellular islatravir‐TP Cmax (Study 1 [1]; single oral 200 mg fasted): 38.4 (29.9–49.3) pmol/10^6cells
Intracellular islatravir‐TP AUC0–168 h (Study 1 [1]; single oral 400 mg fasted): 5300 (4260–6580) h*pmol/10^6cells
Intracellular islatravir‐TP AUC0–∞ (Study 1 [1]; single oral 400 mg fasted): 9320 (6950–12500) h*pmol/10^6cells
Intracellular islatravir‐TP C168 h (Study 1 [1]; single oral 400 mg fasted): 18.3 (11.8–28.4) pmol/10^6 cells
Intracellular islatravir‐TP Cmax (Study 1 [1]; single oral 400 mg fasted): 63.6 (49.6–81.6) pmol/10^6cells
Islatravir‐TP AUC0–168 h [2, 9]: 341 (256, 454) h*pmol/10^6 cells
Islatravir‐TP Cmax [2, 9]: 3.79 (2.68, 5.34) pmol/10^6 cells
Islatravir‐TP AUC0–168 h [2, 10]: 476 (357, 634) h*pmol/10^6 cells
Islatravir‐TP Cmax [2, 10]: 6.38 (4.52, 9.00) pmol/10^6 cells
Islatravir‐TP AUC0–168 h [2, 11]: 1160 (872, 1550) h*pmol/10^6 cells
Islatravir‐TP Cmax [2, 11]: 13.2 (9.34, 18.6) pmol/10^6 cells
Islatravir‐TP AUC0–168 h [2, 12]: 1570 (1180, 2100) h*pmol/10^6 cells
Islatravir‐TP Cmax [2, 12]: 19.6 (13.9, 27.7) pmol/10^6 cells
Islatravir‐TP AUC0–168 h [2, 13]: 3150 (2370, 4200) h*pmol/10^6 cells
Islatravir‐TP C168 [2, 13]: 13.5 (10.4, 17.6) pmol/10^6 cells
Islatravir‐TP Cmax [2, 13]: 31.3 (22.2, 44.2) pmol/10^6 cells
Islatravir‐TP AUC0–168 h [2, 14]: 4740 (3560, 6320) h*pmol/10^6 cells
Islatravir‐TP Cmax [2, 14]: 46.7 (33.1, 65.9) pmol/10^6 cells
islatravir‐TP C168 h versus pharmacokinetic target ([2]; Study 2, after the first weekly dose at all dose levels, posterior probability calculation): > 0.53 pmol/10^6 cells
accumulation of intracellular islatravir‐TP ([2]; Study 2, multiple weekly doses of 30 and 100 mg): modest degree of accumulation
accumulation of intracellular islatravir‐TP ([2]; Study 2, multiple weekly doses of 30 and 100 mg, listed as islatravir‐triphosphate): modest degree
accumulation of intracellular islatravir‐TP ([2]; Study 2, weekly administration): ~1.5 fold
Tmax ([2]; 10 mg): 48 h
Tmax ([2]; 30 mg): 9 h
Tmax ([2]; 100 mg): 18 h
SMILES: C#C[C@]1(COP(=O)(O)OP(=O)(O)OP(=O)(O)O)O[C@@H](n2cnc3c(N)nc(F)nc32)C[C@@H]1O [islatravir‐TP, 4'‐Ethynyl‐2‐fluoro‐2'‐deoxyadenosine triphosphate]
effect of food on islatravir‐TP AUC, Cmax, and C168 (Study 1 [1]; 30 mg with a high‐fat meal): largely unchanged; also recorded: did not affect
intracellular persistence of islatravir‐TP ([3]; preclinically): > 72 h

SMILES: C#C[C@]1(CO)O[C@@H](n2cnc3c(N)nc(F)nc32)C[C@@H]1O [islatravir, 4'‐Ethynyl‐2‐fluoro‐2'‐deoxyadenosine]
decrease in plasma islatravir Cmax with a high‐fat meal (Study 1 [4]; 30 mg fed vs fasted): 49%
increase in plasma islatravir AUC0–∞ with a high‐fat meal (Study 1 [4]; 30 mg fed vs fasted): 10%
food effect on pharmacokinetics (Study 1 [4]; 30 mg with a high‐fat meal): no meaningful food effect
Tmax (Study 1 [4]; human, plasma, po, median time to maximum plasma concentration (Tmax), fasted state, single oral doses): 0.5 h
Accumulation ratio: week 3 / week 1, plasma islatravir AUC0–168 h (Study 2; Study 2, 10 mg once weekly): 1.22 (1.08, 1.36) h*μmol/L
Accumulation ratio: week 3 / week 1, plasma islatravir Cmax (Study 2; Study 2, 10 mg once weekly): 1.25 (0.82, 1.92) nmol/L
Accumulation ratio: week 3 / week 1, plasma islatravir AUC0–168 h (Study 2; Study 2, 30 mg once weekly): 1.22 (1.09, 1.37) h*μmol/L
Accumulation ratio: week 3 / week 1, plasma islatravir Cmax (Study 2; Study 2, 30 mg once weekly): 0.99 (0.64, 1.51) nmol/L
Accumulation ratio: week 3 / week 1, plasma islatravir AUC0–168 h (Study 2; Study 2, 100 mg once weekly): 1.25 (1.11, 1.40) h*μmol/L
Accumulation ratio: week 3 / week 1, plasma islatravir Cmax (Study 2; Study 2, 100 mg once weekly): 1.26 (0.82, 1.93) nmol/L
accumulation of islatravir in plasma (Study 2; Study 2, once‐weekly dosing for 3 weeks): little to no accumulation; also recorded: minimal accumulation
concentration at 48 h (Study 2; human, plasma, oral, 10 mg): < 1 ng/mL
concentration at 96 h (Study 2; human, plasma, oral, 10 mg): < 1 ng/mL
half-life (Study 2; human, plasma, oral, 10 mg): 16.5 h
half-life (Study 2; human, plasma, oral, 30 mg): 74.2 h
half-life (Study 2; human, plasma, oral, 100 mg): 87.1 h
AUC(0-t) (Study 2; [15]): 9.62 µM·h
AUC(0-t) (Study 2; [16]): 12 µM·h
Cmax (Study 2; [15]): 1470 nM
Cmax (Study 2; [16]): 1850 nM
adverse events considered related to islatravir (Study 1 [5]): none
changes in clinical laboratory values, vital signs, or ECG safety parameter values (Study 1 [5]): No clinically meaningful relationships
intensity of adverse events (Study 1 [5]): mild to moderate
total nonserious adverse events (Study 1 [5]): 30
serious adverse events (Study 1 [5]; single doses up to 400 mg): no serious adverse events
tolerability (Study 1 [5]; single oral doses up to 400 mg): generally well‐tolerated
changes in clinical laboratory values, vital signs, or ECG safety parameter values [6]: No clinically meaningful relationships
intensity of adverse events [6]: mild to moderate
total nonserious adverse events [6]: 12
serious adverse events [6, 17]: no serious adverse events
tolerability [6, 17]: generally well‐tolerated
time of peak plasma concentrations postdose ([3]; rhesus macaque, enteral administration): ~ 90 min
duration of declines in SIV RNA (SIV [7]): at least 7 days
protection from infection (SIV [8]): protected
tolerability (HIV‐1; phase 1b single dose): generally well‐tolerated
suppression of HIV‐1 RNA (HIV‐1; single oral doses as low as 0.5 mg, day 7): greater than 1.0 log
